As usually defined, the MIC is the lowest concentration that inhibits growth of the organism. As usually defined, the Kd is the equilibrium constant for the complex coming apart.

Values after ≈ are worked out from the molar mass of the structure shown.

For 2 compounds, MIC, Kd and Selectivity ratio results are on record in ChEMBL document CHEMBL3351483, “Desmethyl macrolides: synthesis and evaluation of 4-desmethyl telithromycin” (ACS Med Chem Lett, 2014).

Assay [1] relates to Staphylococcus aureus. Nature of the assay: Antimicrobial activity against Staphylococcus aureus ATCC 33591 harboring ermA gene. Type of assay: functional.
The subject of assay [2] is Staphylococcus aureus. Nature of the assay: Antimicrobial activity against Staphylococcus aureus UCN14 harboring ribosome A2058T mutant. Type of assay: functional.
In assay [3] the test system is Escherichia coli. Nature of the assay: Antimicrobial activity against tolC-negative Escherichia coli DK/2058G harboring ribosome A2058G mutant. In kind it is functional. The method, boiled down: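 MIC determination in a tolC(−) E. coli strain lacking the outer-membrane efflux pump, carrying a mixed ribosome population of wild-type and A2058G mutant at about 1:1.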

Assay [4] concerns Escherichia coli. Put plainly: Antimicrobial activity against tolC-negative wild type Escherichia coli DK/pKK3535. In kind it is functional. The method, boiled down:
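MIC determined against E. coli DK/pKK3535, a tolC(−) strain that lacks the outer-membrane TolC efflux pump, which recognizes antibacterial drugs, and that carries wild-type ribosomes.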

Assay [5] deals with Escherichia coli. Put plainly: Antimicrobial activity against Escherichia coli SQ171/2058G harboring ribosome A2058G mutant. Type of assay: functional.
For a further assay, the target named is Bacterial 70S ribosome. Nature of the assay: Binding affinity to Escherichia coli ribosomes after 2 hrs by fluorescence polarization assay in presence of BODIPY-labeled erythromycin A. The method, boiled down:
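Competitive fluorescence polarization binding assay with isolated E. coli ribosomes and BODIPY-labelled erythromycin as the displaced probe; dissociation constant (Kd) derived from probe displacement.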
Background: In fluorescence polarisation assays a small probe gives low polarisation when free and higher when bound to something large.

Assay [6] is described as follows: Selectivity ratio of MIC for Escherichia coli […] harboring ribosome A2058G mutant to MIC for tolC-negative wild type Escherichia coli DK/pKK3535. In kind it is functional.

On to `CC[C@H]1OC(=O)[C@H](C)C(=O)C[C@@H](O[C@@H]2O[C@H](C)C[C@H](N(C)C)[C@H]2O)[C@](C)(OC)C[C@@H](C)C(=O)[C@H](C)[C@H]2N(CCCCn3cnc(-c4cccnc4)c3)C(=O)O[C@]12C`, for which the MIC in the assay with Staphylococcus aureus [1] is above 128 mg/L; in the assay on Staphylococcus aureus [2], above 128 mg/L; in the assay on Escherichia coli [3] it was 1 mg/L (≈ 1.25 µM); against Escherichia coli [4], 0.5 mg/L (≈ 0.627 µM); against Escherichia coli [5] it was above 256 mg/L. For the same compound, the Kd at Bacterial 70S ribosome was found to be 6.4 nM. Besides, in assay [6], the Selectivity ratio came out at 4.
As for `CC[C@H]1OC(=O)[C@H](C)C(=O)[C@H](C)[C@@H](O[C@@H]2O[C@H](C)C[C@H](N(C)C)[C@H]2O)[C@](C)(OC)C[C@@H](C)C(=O)[C@H](C)[C@H]2N(CCCCn3cnc(-c4cccnc4)c3)C(=O)O[C@]12C` [TELITHROMYCIN], the MIC against Staphylococcus aureus [1] was above 128 mg/L; with Staphylococcus aureus [2], above 256 mg/L; in the assay with Escherichia coli [3], 4 mg/L (≈ 4.93 µM); with Escherichia coli [4], 0.5 mg/L (≈ 0.616 µM); against Escherichia coli [5] it was above 256 mg/L. The Kd on Bacterial 70S ribosome is 6.4 nM.
